Each structure is given as a SMILES string. ≈ marks a conversion by molar mass, not a printed value.

The subject of experiment [1] is Streptococcus agalactiae. Put plainly: Antimicrobial activity against penicillin-resistant Streptococcus agalactiae B516 by agar dilution method. The format is functional. In outline: (§1)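 Agar dilution MICs run per the CLSI recommendation. S. pneumoniae ATCC 49619 was included as the quality control strain. β-lactams tested were penicillin G, penicillin V, ampicillin, oxacillin, cefazolin, cefepime, cefotaxime, ceftizoxime and meropenem. Test strains were S. agalactiae clinical sputum isolates and ATCC strains BAA-611 and 12403.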
(In general: In agar dilution the substance is mixed into plates at graded concentrations.)

Experiment [2] has as its system Streptococcus agalactiae. Kind of experiment: Antimicrobial activity against penicillin-resistant Streptococcus agalactiae B7 by agar dilution method. The experiment is classed as functional. The procedure, abridged: as §1
Experiment [3] has as its system Streptococcus agalactiae. Kind of experiment: Antimicrobial activity against penicillin-resistant Streptococcus agalactiae B502 by agar dilution method. The experiment is classed as functional. In outline: as §1
Experiment [4] has as its system Streptococcus agalactiae. Put plainly: Antimicrobial activity against penicillin-resistant Streptococcus agalactiae ATCC BAA-611 harboring PBP-2X V405A mutant gene by agar dilution method. The format is functional. In outline: as §1
Experiment [5] has as its system Streptococcus agalactiae. Kind of experiment: Antimicrobial activity against penicillin-resistant Streptococcus agalactiae B40 by agar dilution method. The experiment is classed as functional. The procedure, abridged: as §1
Experiment [6] deals with Streptococcus agalactiae. Kind of experiment: Antimicrobial activity against penicillin-resistant Streptococcus agalactiae B8 by agar dilution method. The format is functional. The procedure, abridged:
as §1

Experiment [7] relates to Streptococcus agalactiae. Kind of experiment: Antimicrobial activity against penicillin-resistant Streptococcus agalactiae B503 by agar dilution method. The format is functional. In outline:
as §1

For experiment [8], the system named is Streptococcus agalactiae. Put plainly: Antimicrobial activity against penicillin-resistant Streptococcus agalactiae B10 by agar dilution method. The experiment is classed as functional. In outline: as §1
Experiment [9] concerns Streptococcus agalactiae. Put plainly: Antimicrobial activity against penicillin-resistant Streptococcus agalactiae B12 by agar dilution method. The experiment is classed as functional. In outline: as §1
The test system of a further experiment is Streptococcus pneumoniae. Put plainly: Antimicrobial activity against Streptococcus pneumoniae ATCC 49619 by agar dilution method. The format is functional. The procedure, abridged: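 MIC by agar dilution per CLSI recommendations. The strain is a penicillin-susceptible S. pneumoniae quality-control strain, run alongside the clinical GBS isolates. β-lactams tested were penicillin G, penicillin V, ampicillin, oxacillin, cefazolin, cefepime, cefotaxime, ceftizoxime and meropenem.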

For experiment [10], the system named is Streptococcus agalactiae. Put plainly: Antimicrobial activity against penicillin-resistant Streptococcus agalactiae B60 by agar dilution method. The format is functional. The procedure, abridged:
as §1

Experiment [11] has as its system Streptococcus agalactiae. Kind of experiment: Antimicrobial activity against penicillin-resistant Streptococcus agalactiae B1 by agar dilution method. The format is functional. In outline:
as §1

For experiment [12], the system named is Streptococcus agalactiae. Kind of experiment: Antimicrobial activity against penicillin-resistant Streptococcus agalactiae ATCC BAA-611 harboring PBP-2X Q557E mutant gene by agar dilution method. The experiment is classed as functional. The procedure, abridged:
as §1

Experiment [13] has as its system Streptococcus agalactiae. Put plainly: Antimicrobial activity against penicillin-resistant Streptococcus agalactiae B514 by agar dilution method. The experiment is classed as functional. The procedure, abridged:
as §1

The test system of experiment [14] is Streptococcus agalactiae. Put plainly: Antimicrobial activity against penicillin-resistant Streptococcus agalactiae B6 by agar dilution method. The experiment is classed as functional. The procedure, abridged: as §1
Experiment [15] has as its system Streptococcus agalactiae. Kind of experiment: Antimicrobial activity against penicillin-resistant Streptococcus agalactiae B68 by agar dilution method. The format is functional. The procedure, abridged:
as §1

For experiment [16], the system named is Streptococcus agalactiae. Put plainly: Antimicrobial activity against penicillin-resistant Streptococcus agalactiae B513 by agar dilution method. The experiment is classed as functional. The procedure, abridged: as §1
For experiment [17], the system named is Streptococcus agalactiae. Put plainly: Antimicrobial activity against penicillin-susceptible Streptococcus agalactiae ATCC BAA-611 by agar dilution method.
Experiment [18] deals with Streptococcus agalactiae. Kind of experiment: Antimicrobial activity against penicillin-susceptible Streptococcus agalactiae ATCC 12403 by agar dilution method.

For `Cc1nnc(SCC2=C(C(=O)O)N3C(=O)[C@@H](NC(=O)Cn4cnnn4)[C@H]3SC2)s1` [CEFAZOLIN], the MIC in the experiment with Streptococcus agalactiae [1] is 0.5 µg/mL (≈ 1.1 µM); against Streptococcus agalactiae [2] it was 0.5 µg/mL (≈ 1.1 µM); in the experiment on Streptococcus agalactiae [3], 0.5 µg/mL (≈ 1.1 µM); in the experiment with Streptococcus agalactiae [4], 0.5 µg/mL (≈ 1.1 µM); with Streptococcus agalactiae [5] it was 1 µg/mL (≈ 2.2 µM); with Streptococcus agalactiae [6] it was 1 µg/mL (≈ 2.2 µM). Also, the MIC came to 0.5 µg/mL (≈ 1.1 µM) against Streptococcus agalactiae [7]; 1 µg/mL (≈ 2.2 µM) with Streptococcus agalactiae [8]; 1 µg/mL (≈ 2.2 µM) against Streptococcus agalactiae [9]; 1 µg/mL (≈ 2.2 µM) with Streptococcus pneumoniae; 1 µg/mL (≈ 2.2 µM) in the experiment with Streptococcus agalactiae [10]; 2 µg/mL (≈ 4.4 µM) against Streptococcus agalactiae [11]. Besides, the MIC in the experiment on Streptococcus agalactiae [12] amounted to 2 µg/mL (≈ 4.4 µM); against Streptococcus agalactiae [13], 1 µg/mL (≈ 2.2 µM); in the experiment with Streptococcus agalactiae [14] it was 1 µg/mL (≈ 2.2 µM); against Streptococcus agalactiae [15] it was 0.5 µg/mL (≈ 1.1 µM); in the experiment on Streptococcus agalactiae [16], 1 µg/mL (≈ 2.2 µM); with Streptococcus agalactiae [17] it was 0.12 µg/mL (≈ 0.264 µM). Further, the lowest concentration to inhibit growth in the experiment on Streptococcus agalactiae [18] (MIC) was 0.12 µg/mL (≈ 0.264 µM).

For `CC1(C)S[C@@H]2[C@H](NC(=O)[C@H](N)c3ccccc3)C(=O)N2[C@H]1C(=O)O` [AMPICILLIN], the MIC was 0.25 µg/mL (≈ 0.715 µM) with Streptococcus agalactiae [1]; 0.12 µg/mL (≈ 0.343 µM) in the experiment on Streptococcus agalactiae [2]; 0.5 µg/mL (≈ 1.43 µM) against Streptococcus agalactiae [3]; 0.25 µg/mL (≈ 0.715 µM) in the experiment on Streptococcus agalactiae [4]; 0.12 µg/mL (≈ 0.343 µM) in the experiment on Streptococcus agalactiae [5]; 0.5 µg/mL (≈ 1.43 µM) against Streptococcus agalactiae [6]. Moreover, the MIC against Streptococcus agalactiae [7] came to 0.5 µg/mL (≈ 1.43 µM); against Streptococcus agalactiae [8] it was 0.12 µg/mL (≈ 0.343 µM); against Streptococcus agalactiae [9], 0.25 µg/mL (≈ 0.715 µM); in the experiment with Streptococcus pneumoniae, 0.12 µg/mL (≈ 0.343 µM); in the experiment on Streptococcus agalactiae [10], 0.25 µg/mL (≈ 0.715 µM); against Streptococcus agalactiae [11], 0.12 µg/mL (≈ 0.343 µM). Moreover, the MIC with Streptococcus agalactiae [12] turned out to be 0.12 µg/mL (≈ 0.343 µM); against Streptococcus agalactiae [13] it was 0.5 µg/mL (≈ 1.43 µM); in the experiment on Streptococcus agalactiae [14] it was 0.12 µg/mL (≈ 0.343 µM); in the experiment with Streptococcus agalactiae [15] it was 0.5 µg/mL (≈ 1.43 µM); against Streptococcus agalactiae [16] it was 0.5 µg/mL (≈ 1.43 µM); against Streptococcus agalactiae [17], 0.12 µg/mL (≈ 0.343 µM). The compound also displayed an MIC against Streptococcus agalactiae [18] of 0.12 µg/mL (≈ 0.343 µM).

For `CO/N=C(\C(=O)N[C@@H]1C(=O)N2C(C(=O)[O-])=C(C[N+]3(C)CCCC3)CS[C@H]12)c1csc(N)n1` [CEFEPIME], the MIC is 0.5 µg/mL (≈ 1.04 µM) with Streptococcus agalactiae [1]; 0.25 µg/mL (≈ 0.52 µM) with Streptococcus agalactiae [2]; 0.5 µg/mL (≈ 1.04 µM) in the experiment with Streptococcus agalactiae [3]; 0.5 µg/mL (≈ 1.04 µM) against Streptococcus agalactiae [4]; 0.25 µg/mL (≈ 0.52 µM) against Streptococcus agalactiae [5]; 0.5 µg/mL (≈ 1.04 µM) against Streptococcus agalactiae [6]. Further, the MIC against Streptococcus agalactiae [7] is 0.25 µg/mL (≈ 0.52 µM); against Streptococcus agalactiae [8], 0.25 µg/mL (≈ 0.52 µM); in the experiment with Streptococcus agalactiae [9], 0.5 µg/mL (≈ 1.04 µM); in the experiment with Streptococcus pneumoniae, 0.03 µg/mL (≈ 0.0624 µM); against Streptococcus agalactiae [10] it was 0.25 µg/mL (≈ 0.52 µM); in the experiment on Streptococcus agalactiae [11], 0.5 µg/mL (≈ 1.04 µM). Moreover, the MIC against Streptococcus agalactiae [12] came out at 0.5 µg/mL (≈ 1.04 µM); against Streptococcus agalactiae [13], 0.5 µg/mL (≈ 1.04 µM); against Streptococcus agalactiae [14], 0.25 µg/mL (≈ 0.52 µM); in the experiment with Streptococcus agalactiae [15], 0.5 µg/mL (≈ 1.04 µM); against Streptococcus agalactiae [16], 1 µg/mL (≈ 2.08 µM); with Streptococcus agalactiae [17], 0.06 µg/mL (≈ 0.125 µM). The compound also returned an MIC in the experiment with Streptococcus agalactiae [18] of 0.06 µg/mL (≈ 0.125 µM).

Turning to `CO/N=C(\C(=O)N[C@@H]1C(=O)N2C(C(=O)O)=C(COC(C)=O)CS[C@H]12)c1csc(N)n1` [CEFOTAXIME], the MIC is 0.25 µg/mL (≈ 0.549 µM) in the experiment with Streptococcus agalactiae [1]; 0.12 µg/mL (≈ 0.263 µM) with Streptococcus agalactiae [2]; 0.25 µg/mL (≈ 0.549 µM) with Streptococcus agalactiae [3]; 0.12 µg/mL (≈ 0.263 µM) in the experiment with Streptococcus agalactiae [4]; 0.5 µg/mL (≈ 1.1 µM) in the experiment with Streptococcus agalactiae [5]; 0.25 µg/mL (≈ 0.549 µM) in the experiment with Streptococcus agalactiae [6]. The MIC came out at 0.25 µg/mL (≈ 0.549 µM) with Streptococcus agalactiae [7]; 0.5 µg/mL (≈ 1.1 µM) against Streptococcus agalactiae [8]; 0.5 µg/mL (≈ 1.1 µM) with Streptococcus agalactiae [9]; 0.03 µg/mL (≈ 0.0659 µM) in the experiment on Streptococcus pneumoniae; 0.25 µg/mL (≈ 0.549 µM) in the experiment with Streptococcus agalactiae [10]; 2 µg/mL (≈ 4.39 µM) in the experiment with Streptococcus agalactiae [11]. For the same compound, the MIC with Streptococcus agalactiae [12] is 0.5 µg/mL (≈ 1.1 µM); against Streptococcus agalactiae [13], 0.25 µg/mL (≈ 0.549 µM); in the experiment on Streptococcus agalactiae [14], 1 µg/mL (≈ 2.2 µM); in the experiment with Streptococcus agalactiae [15] it was 0.25 µg/mL (≈ 0.549 µM); against Streptococcus agalactiae [16] it was 1 µg/mL (≈ 2.2 µM); in the experiment on Streptococcus agalactiae [17] it was 0.06 µg/mL (≈ 0.132 µM). Besides, 0.06 µg/mL (≈ 0.132 µM) was the least that counted as inhibitory against Streptococcus agalactiae [18] (MIC).

As a reminder, the MIC is the least concentration at which growth counts as inhibited.
